High-throughput results deposited in PubChem by The Scripps Research Institute Molecular Screening Center.
MBD2 DNA inh: MBD2-methylated oligo binding inhibition; Q9UBB5; TR-FRET, MBD2 binding to methylated oligonucleotide; inhibition, % at 4.4 µM; 370,000 compounds, 0.31% hits; AID 686964; in the data active = inhibition above about 13%
ARFGAP1 inh: inhibitors of rat ARFGAP1. Q62848. Arfgap1-stimulated ARF1 GTP hydrolysis, GDP FP detection. inhibition, % at 16.5 µM. 360,000 compounds, 0.26% hits. AID 651572;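 active = inhibition above a per-plate limit, mean inhibition of low control wells plus 3 SD, cut at about 25% in these data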;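 note: 0% = DMSO wells with enzyme and 100% = wells lacking Arfgap1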
Target sequence (Q62848 1-136 limits assumed): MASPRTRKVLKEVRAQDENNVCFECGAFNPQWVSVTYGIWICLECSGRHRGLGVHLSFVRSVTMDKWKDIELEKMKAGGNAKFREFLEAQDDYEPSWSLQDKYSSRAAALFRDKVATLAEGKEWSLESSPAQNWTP
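System: truncated rat Arfgap1 GAP domain / Medium: HEPES-based buffer, pH 7.5 / Also added: N-terminally truncated human ARF1-GTP substrate / Incubation: enzyme reaction 120 min at 25 °C after 20 min preincubation / Measured by: FP of antibody-bound GDP Alexa 633 tracer, ex 620/em 688 nm / Replicates: singlicate, each compound tested once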
ASAP1 inh: inhibitors of human ASAP1 ArfGAP activity. inhibition, % at 16.5 µM. Q9ULH1. ASAP1-stimulated ARF1 GTP hydrolysis, GDP FP detection. 360,000 compounds, 0.19% hits; in the data active = inhibition above about 25%;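 note: 0% = vehicle with enzyme and substrate and 100% = no enzyme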
TDP2 inh: TDP2 (human) inhibition, absorbance primary screen | 370,000 compounds, 0.34% hits | inhibition, % at 12.8 µM | O95551 | recombinant TDP2, T5PNP hydrolysis, p-nitrophenol absorbance 415 nm;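 active = inhibition above the mean of all tested compounds plus 3 SD, set per campaign, cut at about 25% in these data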;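 note: 0% = DMSO with enzyme and 100% = buffer with substrate but no TDP2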
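Assay system: Recombinant human TDP2 | Quantity: 120 nM TDP2 per well | Incubation: 2 h at 37 °C | Signal: Epi absorbance | Evaluation: Percent inhibition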
UHRF1 binding: UHRF1 methyl-DNA binding inhibition; inhibition, % at 4.4 µM; UHRF1 binding to methylated oligo, TR-FRET; Q96T88; 370,000 compounds, 0.75% hits;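 note: UHRF1 SRA domain binding a hemimethylated CpG hairpin DNA probe; 0% = median of test compound wells and 100% = reference inhibitor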
LEDGF integ inh: blocks HIV-1 LEDGF/p75-dependent DNA integration | inhibition, % at 3.7 µM | 370,000 compounds, 0.64% hits | TR-FRET IN-LEDGF/p75 DNA integration, Eu/Cy5;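 active = inhibition above the screen-wide mean plus 3 SD, cut at about 13% in these data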;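 note: signal is the Cy5 over europium emission ratio at 671 and 618 nm; 0% = plate median of compound wells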
UHRF1 ctr MBD2: inhibits human UHRF1 binding to methylated oligonucleotide, MBD2 counter-screen; TR-FRET; 1,000 compounds, 25% hits; shares compounds with MBD2 DNA inh; inhibition, % at 4.4 µM;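 note: UHRF1 SRA domain binding a labeled hemimethylated CpG hairpin DNA; 0% = vehicle only and 100% = reference inhibitor with vehicle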
MBD2 confirm: confirmation of human MBD2-DBD methylated oligonucleotide binding inhibitors | 1,000 compounds, 26% hits | TR-FRET MBD2-DBD binding to methylated oligonucleotide | inhibition, % at 4.4 µM | shares compounds with MBD2 DNA inh; in the data active = inhibition above about 14%
Active calls of the source: *. A selection: hits, their analogues and other compounds. The true share with any hit is near 2%. Cut-off read from the data, not from the text of the source, unless noted: active = inhibition above about 21%; inactive = the rest.

`O=C(CN1C(=O)/C(=C/c2ccco2)SC1=S)Nc1ccc(C(=O)O)c(O)c1` gave MBD2 DNA inh 20*, ARFGAP1 inh -19, ASAP1 inh 12, TDP2 inh 21, UHRF1 binding 79*, LEDGF integ inh 90*, UHRF1 ctr MBD2 26* and MBD2 confirm 7.
`COC(=O)[C@]12C[C@H](CC(=O)NCC34CC5CC(CC(C5)C3)C4)C(=O)N(Cc3ccco3)C1=C[C@H](C(C)C)O[C@@H]2C1CC1` gave MBD2 DNA inh 0, TDP2 inh -7, UHRF1 binding 4 and LEDGF integ inh -6.
For CCc1cc(/C(Cc2csc(C)n2)=N/O)c(O)cc1O the results were MBD2 DNA inh 14*, ARFGAP1 inh 12, ASAP1 inh 11, TDP2 inh 0, UHRF1 binding 14, LEDGF integ inh -5, UHRF1 ctr MBD2 8 and MBD2 confirm 1.
For O=C(Oc1ccc2c(c1)OCO2)c1cc2c(s1)CCC2 the results were MBD2 DNA inh 25*, ARFGAP1 inh 3, ASAP1 inh 9, TDP2 inh 12, UHRF1 binding 35*, LEDGF integ inh 12, UHRF1 ctr MBD2 36* and MBD2 confirm 28*.
COc1ccc(CCNCC(O)COc2cccc(C(C)=O)c2)cc1OC (centres undefined) was read as MBD2 DNA inh 17*, ARFGAP1 inh 18, ASAP1 inh 11, TDP2 inh 16, UHRF1 binding 25*, LEDGF integ inh 2, UHRF1 ctr MBD2 7 and MBD2 confirm 4.
`COC(=O)N1CC(=O)N(OC)C1c1ccc(Cl)cc1Cl` (centres undefined) gave MBD2 DNA inh 15*, ARFGAP1 inh 5, ASAP1 inh 6, TDP2 inh 2, UHRF1 binding 25*, LEDGF integ inh 6, UHRF1 ctr MBD2 11 and MBD2 confirm 4.
For Cc1cc(C(=O)N2CCN(c3ncccn3)CC2)cs1 the results were MBD2 DNA inh 17*, ARFGAP1 inh -13, ASAP1 inh 4, TDP2 inh 10, UHRF1 binding 4, LEDGF integ inh 1, UHRF1 ctr MBD2 -1 and MBD2 confirm 5.
For Cc1ccc(Cc2c(-c3ccccc3)nc3cc(C)ccn23)cc1 the results were MBD2 DNA inh 17*, ARFGAP1 inh -3, ASAP1 inh 0, TDP2 inh -17, UHRF1 binding 27*, LEDGF integ inh -4, UHRF1 ctr MBD2 13 and MBD2 confirm 6.
`CN1C(=O)c2cc(NC(=O)Nc3ccccc3F)ccc2OC[C@H]2O[C@@H](CC(=O)NCc3ccc(-c4ccccc4)cc3)CC[C@@H]21` gave MBD2 DNA inh 13, TDP2 inh 1, UHRF1 binding 7 and LEDGF integ inh 6.
Screening O=C(O)C1=CCC=CC1C(=O)O (centres undefined) returned MBD2 DNA inh 17*, ARFGAP1 inh 5, ASAP1 inh -10, TDP2 inh -4, UHRF1 binding 39*, LEDGF integ inh 0, UHRF1 ctr MBD2 52* and MBD2 confirm 20*.
COC(=O)C1CN(C2CCCC2)CCS(=O)(=O)N1Cc1ccc(C(F)(F)F)cc1 (centres undefined) was read as MBD2 DNA inh -5, TDP2 inh 1, UHRF1 binding -1 and LEDGF integ inh 3.
Cc1cccc(NC(=O)CN2C(=O)CCSc3ccccc32)c1C was read as MBD2 DNA inh -4, TDP2 inh -17, UHRF1 binding 0 and LEDGF integ inh -2.
Screening COc1ccc(NC(=O)CCc2ccccc2)cc1NC(=O)c1ccco1 returned MBD2 DNA inh 3, ARFGAP1 inh 4, ASAP1 inh 1, TDP2 inh -8, UHRF1 binding 4 and LEDGF integ inh 0.
